Reference: ChEMBL document CHEMBL1255409, “In vitro activity of ceftaroline against 623 diverse strains of anaerobic bacteria” (2010)
≈ marks a conversion by molar mass, not a printed value.

Experiments:
Assay type in all cases: functional
Prevotella bivia = experiment: Antimicrobial activity against Prevotella bivia under anaerobic conditions after 44 hrs by CLSI-M11-47 protocol based agar dilution method
Outline: (§1)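 Clinical isolates were stored at −70°C in 20% skim milk and identified phenotypically or by partial 16S rRNA sequencing. Each strain was subcultured twice from frozen stock. Cell paste from 48-h cultures was suspended in brucella broth to a 0.5 McFarland standard. About 10^5 CFU per spot were applied by Steers replicator to agar dilution plates prepared on the day of testing. Plates were incubated 44 h at 37°C in an anaerobic chamber. MIC was taken as the lowest concentration giving complete inhibition or marked reduction of growth versus the drug-free control.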

Prevotella tannerae = experiment: Antimicrobial activity against Prevotella tannerae under anaerobic conditions after 44 hrs by CLSI-M11-47 protocol based agar dilution method; conditions: Alloprevotella tannerae; outline: as §1
[1] = test system: Porphyromonas asaccharolytica; experiment: Antimicrobial activity against Porphyromonas asaccharolyticus under anaerobic conditions after 44 hrs by CLSI-M11-47 protocol based agar dilution method; outline: as §1
Fusobacterium nucleatum = experiment: Antimicrobial activity against Fusobacterium nucleatum under anaerobic conditions after 44 hrs by CLSI-M11-47 protocol based agar dilution method; outline: as §1
[2] = test system: Prevotella melaninogenica; experiment: Antimicrobial activity against Prevotella melaninogenica under anaerobic conditions after 44 hrs by CLSI-M11-47 protocol based agar dilution method; outline: as §1
[3] = test system: Enterocloster clostridioformis; experiment: Antimicrobial activity against Clostridium clostridioforme under anaerobic conditions after 44 hrs by CLSI-M11-47 protocol based agar dilution method
Outline: (§2)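 Reference agar dilution per CLSI M11-A7 with plates made on test day. Clinical isolates were stored at −70°C in 20% skim milk, subcultured twice, and 48-h cell paste was suspended in brucella broth to 0.5 McFarland. About 10^5 CFU/spot was applied with a Steers replicator. Plates were incubated 44 h at 37°C anaerobically. MIC was the lowest concentration giving complete inhibition or marked growth reduction versus the drug-free control.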

Hoylesella loescheii = experiment: Antimicrobial activity against Prevotella loescheii under anaerobic conditions after 44 hrs by CLSI-M11-47 protocol based agar dilution method; outline: as §1
Porphyromonas somerae = experiment: Antimicrobial activity against Porphyromonas somerae under anaerobic conditions after 44 hrs by CLSI-M11-47 protocol based agar dilution method; outline: as §1
Prevotella disiens = experiment: Antimicrobial activity against Prevotella disiens under anaerobic conditions after 44 hrs by CLSI-M11-47 protocol based agar dilution method; outline: as §1
Prevotella bergensis = experiment: Antimicrobial activity against Prevotella bergensis under anaerobic conditions after 44 hrs by CLSI-M11-47 protocol based agar dilution method; conditions: Hallella bergensis; outline: as §1
Phocaeicola vulgatus = experiment: Antimicrobial activity against Bacteroides vulgatus under anaerobic conditions after 44 hrs by CLSI-M11-47 protocol based agar dilution method; outline: as §2
Gemella sanguinis = experiment: Antimicrobial activity against Gemella sanguinis under anaerobic conditions after 44 hrs by CLSI-M11-47 protocol based agar dilution method; outline: as §1
Atopobium parvulum = experiment: Antimicrobial activity against Atopobium parvulum under anaerobic conditions after 44 hrs by CLSI-M11-47 protocol based agar dilution method; conditions: Lancefieldella parvula; outline: as §2
Finegoldia magna = experiment: Antimicrobial activity against Finegoldia magna under anaerobic conditions after 44 hrs by CLSI-M11-47 protocol based agar dilution method; outline: as §2
Peptoniphilus harei = experiment: Antimicrobial activity against Peptoniphilus harei under anaerobic conditions after 44 hrs by CLSI-M11-47 protocol based agar dilution method; outline: as §1
Clostridium tertium = experiment: Antimicrobial activity against Clostridium tertium under anaerobic conditions after 44 hrs by CLSI-M11-47 protocol based agar dilution method; outline: as §2
Solobacterium moorei = experiment: Antimicrobial activity against Solobacterium moorei under anaerobic conditions after 44 hrs by CLSI-M11-47 protocol based agar dilution method; outline: as §1
Clostridium aldenense = experiment: Antimicrobial activity against Clostridium aldenense under anaerobic conditions after 44 hrs by CLSI-M11-47 protocol based agar dilution method; conditions: Enterocloster aldenensis; outline: as §2
Anaerococcus vaginalis = experiment: Antimicrobial activity against Anaerococcus vaginalis under anaerobic conditions after 44 hrs by CLSI-M11-47 protocol based agar dilution method; outline: as §2
Clostridium baratii = experiment: Antimicrobial activity against Clostridium baratii under anaerobic conditions after 44 hrs by CLSI-M11-47 protocol based agar dilution method
Prevotella corporis = experiment: Antimicrobial activity against Prevotella corporis under anaerobic conditions after 44 hrs by CLSI-M11-47 protocol based agar dilution method; outline: as §1
Clostridium perfringens = experiment: Antimicrobial activity against Clostridium perfringens under anaerobic conditions after 44 hrs by CLSI-M11-47 protocol based agar dilution method
Eubacterium contortum = experiment: Antimicrobial activity against Eubacterium contortum under anaerobic conditions after 44 hrs by CLSI-M11-47 protocol based agar dilution method; conditions: Faecalicatena contorta; outline: as §2
Eubacterium limosum = experiment: Antimicrobial activity against Eubacterium limosum under anaerobic conditions after 44 hrs by CLSI-M11-47 protocol based agar dilution method; outline: as §2
Clostridium hathewayi = experiment: Antimicrobial activity against Clostridium hathewayi under anaerobic conditions after 44 hrs by CLSI-M11-47 protocol based agar dilution method; conditions: Hungatella hathewayi; outline: as §2
Prevotella denticola = experiment: Antimicrobial activity against Prevotella denticola under anaerobic conditions after 44 hrs by CLSI-M11-47 protocol based agar dilution method; outline: as §1
Parabacteroides merdae = experiment: Antimicrobial activity against Bacteroides merdae under anaerobic conditions after 44 hrs by CLSI-M11-47 protocol based agar dilution method; outline: as §2
Clostridium citroniae = experiment: Antimicrobial activity against Clostridium citroniae under anaerobic conditions after 44 hrs by CLSI-M11-47 protocol based agar dilution method; conditions: Enterocloster citroniae; outline: as §2
Clostridium glycolicum = experiment: Antimicrobial activity against Clostridium glycolicum under anaerobic conditions after 44 hrs by CLSI-M11-47 protocol based agar dilution method; conditions: Terrisporobacter glycolicus; outline: as §2
[Clostridium] innocuum = Antimicrobial activity against Clostridium […] under anaerobic conditions after 44 hrs by CLSI-M11-47 protocol based agar dilution method; outline: as §2
[4] = test system: Fusobacterium necrophorum; experiment: Antimicrobial activity against Fusobacterium necrophorum under anaerobic conditions after 44 hrs by CLSI-M11-47 protocol based agar dilution method; outline: as §2
Clostridium cadaveris = experiment: Antimicrobial activity against Clostridium cadaveris under anaerobic conditions after 44 hrs by CLSI-M11-47 protocol based agar dilution method; outline: as §2

CCC[C@@H]1C[C@@H](C(=O)N[C@@H]([C@H]2O[C@H](SC)[C@H](O)[C@@H](O)[C@H]2O)[C@H](C)Cl)N(C)C1 [CLINDAMYCIN]
MIC50 (Prevotella bivia): ≤ 0.03 µg/mL
MIC90 (Prevotella bivia): > 128 µg/mL
MIC50 (Prevotella tannerae): ≤ 0.03 µg/mL
MIC90 (Prevotella tannerae): 128 µg/mL (≈ 301 µM)
MIC50 [1]: ≤ 0.03 µg/mL
MIC90 [1]: > 128 µg/mL
MIC50 (Fusobacterium nucleatum): 0.06 µg/mL (≈ 0.141 µM)
MIC90 (Fusobacterium nucleatum): 0.06 µg/mL (≈ 0.141 µM)
MIC50 [2]: ≤ 0.03 µg/mL
MIC90 [2]: > 128 µg/mL
MIC50 [3]: 0.5 µg/mL (≈ 1.18 µM)
MIC90 [3]: 2 µg/mL (≈ 4.71 µM)
MIC50 (Hoylesella loescheii): ≤ 0.03 µg/mL
MIC90 (Hoylesella loescheii): 128 µg/mL (≈ 301 µM)
MIC50 (Porphyromonas somerae): ≤ 0.03 µg/mL
MIC90 (Porphyromonas somerae): > 128 µg/mL
MIC50 (Prevotella disiens): ≤ 0.03 µg/mL
MIC90 (Prevotella disiens): 128 µg/mL (≈ 301 µM)
MIC50 (Prevotella bergensis): ≤ 0.03 µg/mL
MIC90 (Prevotella bergensis): 128 µg/mL (≈ 301 µM)
MIC50 (Phocaeicola vulgatus): 4 µg/mL (≈ 9.41 µM)
MIC90 (Phocaeicola vulgatus): > 128 µg/mL
MIC50 (Gemella sanguinis): 0.125 µg/mL (≈ 0.294 µM)
MIC90 (Gemella sanguinis): 64 µg/mL (≈ 151 µM)
MIC50 (Atopobium parvulum): 0.06 µg/mL (≈ 0.141 µM)
MIC90 (Atopobium parvulum): 2 µg/mL (≈ 4.71 µM)
MIC50 (Finegoldia magna): 2 µg/mL (≈ 4.71 µM)
MIC90 (Finegoldia magna): > 128 µg/mL
MIC50 (Peptoniphilus harei): 0.125 µg/mL (≈ 0.294 µM)
MIC90 (Peptoniphilus harei): 64 µg/mL (≈ 151 µM)
MIC50 (Clostridium tertium): 2 µg/mL (≈ 4.71 µM)
MIC90 (Clostridium tertium): 128 µg/mL (≈ 301 µM)
MIC50 (Solobacterium moorei): 0.06 µg/mL (≈ 0.141 µM)
MIC90 (Solobacterium moorei): 2 µg/mL (≈ 4.71 µM)
MIC50 (Clostridium aldenense): 0.5 µg/mL (≈ 1.18 µM)
MIC90 (Clostridium aldenense): 2 µg/mL (≈ 4.71 µM)
MIC50 (Anaerococcus vaginalis): 0.125 µg/mL (≈ 0.294 µM)
MIC90 (Anaerococcus vaginalis): 64 µg/mL (≈ 151 µM)
MIC50 (Clostridium baratii): 2 µg/mL (≈ 4.71 µM)
MIC90 (Clostridium baratii): 128 µg/mL (≈ 301 µM)
MIC50 (Prevotella corporis): ≤ 0.03 µg/mL
MIC90 (Prevotella corporis): 128 µg/mL (≈ 301 µM)
MIC50 (Clostridium perfringens): 0.25 µg/mL (≈ 0.588 µM)
MIC90 (Clostridium perfringens): 1 µg/mL (≈ 2.35 µM)
MIC50 (Eubacterium contortum): 0.06 µg/mL (≈ 0.141 µM)
MIC90 (Eubacterium contortum): 2 µg/mL (≈ 4.71 µM)
MIC50 (Eubacterium limosum): 0.06 µg/mL (≈ 0.141 µM)
MIC90 (Eubacterium limosum): 2 µg/mL (≈ 4.71 µM)
MIC50 (Clostridium hathewayi): 0.5 µg/mL (≈ 1.18 µM)
MIC90 (Clostridium hathewayi): 2 µg/mL (≈ 4.71 µM)
MIC50 (Prevotella denticola): ≤ 0.03 µg/mL
MIC90 (Prevotella denticola): 128 µg/mL (≈ 301 µM)
MIC50 (Parabacteroides merdae): 4 µg/mL (≈ 9.41 µM)
MIC90 (Parabacteroides merdae): > 128 µg/mL
MIC50 (Clostridium citroniae): 0.5 µg/mL (≈ 1.18 µM)
MIC90 (Clostridium citroniae): 2 µg/mL (≈ 4.71 µM)
MIC50 (Clostridium glycolicum): 2 µg/mL (≈ 4.71 µM)
MIC90 (Clostridium glycolicum): 128 µg/mL (≈ 301 µM)
MIC50 ([Clostridium] innocuum): 0.5 µg/mL (≈ 1.18 µM)
MIC90 ([Clostridium] innocuum): > 128 µg/mL
MIC50 [4]: ≤ 0.03 µg/mL
MIC90 [4]: 0.06 µg/mL (≈ 0.141 µM)
MIC50 (Clostridium cadaveris): 2 µg/mL (≈ 4.71 µM)
MIC90 (Clostridium cadaveris): 128 µg/mL (≈ 301 µM)
